Experimental data: the RNAGym collection of RNA variant scans (doi:10.1126/science.aae0568)
Fewer inactive variants are shown than the library holds.

B1: tRNA (parent)
chain: GUUCCGUUGGCGUAAUGGUAACGCGUCUCCCUCCUAAGGAGAAGACUGCGGGUUCGAGUCCCGUACGGAACG

Variants of: B1
Experiment: yeast fitness relative to wild type (ratio to wild type); higher = fitter; tRNA-Arg(CCU), competitive growth, 37 C, YPD
How it was run: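 Changes in genotype frequencies gave Darwinian fitness relative to wild type. Frequencies were read by 100-nucleotide paired-end sequencing of gene amplicons before and after pooled Saccharomyces cerevisiae strains, carrying tRNA-Arg(CCU) gene variants at the native locus, were competed in YPD at 37°C for 24 hours in six replicates. A genotype was kept only with ≥ 100 starting reads, and estimates < 0.5 were set to 0.5.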

Variant | yeast fitness
C11U U13A | 0.832
C11U U13A A20C C22G | ≤ 0.5
C11U U13A C27G C46A C49G | ≤ 0.5
C11U U13A C30A C33A A57U | ≤ 0.5
C11U U13A C62U | 0.721
C11U U13A G25A | 0.716
C11U U13A U32C C49U | ≤ 0.5
C11U U13C | 0.954
C11U U13C A14G C24A A43C G50C C60G | ≤ 0.5
C11U U13C A42U C55A G56A | 0.762
C11U U13C A42U G63A | ≤ 0.5
C11U U13C A69C | 0.737
C11U U13C C27G A69C | ≤ 0.5
C11U U13C C29U A37C G39A C46A | ≤ 0.5
C11U U13C C30A G52A A69U | ≤ 0.5
C11U U13C C30U | 0.769
C11U U13G A20U U53G | ≤ 0.5
C11U U13G A21G U26C C27G G48C G67A | ≤ 0.5
C11U U13G C29U C34G C46G G58A | ≤ 0.5
C11U U13G U19A C22G G25A | 0.604
C11U U16A A36C A43G C62G A65U | ≤ 0.5
C11U U16A A36G A43G C62A | ≤ 0.5
C11U U16A C24G A42C | ≤ 0.5
C11U U16A C29A A45U | 0.605

Variant | yeast fitness
C11U U16A C60G C62G | ≤ 0.5
C11U U16A G67A | 0.551
C11U U16A U47C | 0.838
C11U U16C | 1.02
C11U U16C C24U A42C G56C A65C | ≤ 0.5
C11U U16C C27G C34G G67A | ≤ 0.5
C11U U16C C27U C31A U35C C55G C66U | ≤ 0.5
C11U U16C C31U A69G | ≤ 0.5
C11U U16C C31U U54C | ≤ 0.5
C11U U16C C33A U53C | ≤ 0.5
C11U U16C G58C | 0.653
C11U U16C U19A C29U | ≤ 0.5
C11U U16G | 0.823
C11U U19A A21C A42G | 0.568
C11U U19A A37C A40C | 0.501
C11U U19A A42G | 0.56
C11U U19A A43U C49U U59A G63A | ≤ 0.5
C11U U19A C29U C30G | ≤ 0.5
C11U U19A C30G G68A | ≤ 0.5
C11U U19A C60G G68A | ≤ 0.5
C11U U19A C61U G68A | ≤ 0.5
C11U U19A G41A A65U | ≤ 0.5
C11U U19A U64C | 0.664
C11U U19C | 0.941

Variant | yeast fitness
C11U U19C G23A G25A A43U C55U | ≤ 0.5
C11U U19G C22G A42G G44C C55U | ≤ 0.5
C11U U19G C27U G48A C61G | ≤ 0.5
C11U U19G C27U G48A C66U | ≤ 0.5
C11U U19G C27U U47C A70U | ≤ 0.5
C11U U19G C33U A40G G67A | ≤ 0.5
C11U U19G G51C C61G | ≤ 0.5
C11U U19G G51C C66A | 0.578
C11U U19G U35G | ≤ 0.5
C11U U26A | 0.999
C11U U26A A43U C60A A65G | 0.531
C11U U26A C31G A37U | ≤ 0.5
C11U U26A C33U U53C | ≤ 0.5
C11U U26A C34G | 0.607
C11U U26C | 0.948
C11U U26C U47A U64A | ≤ 0.5
C11U U26G | 0.856
C11U U26G A43C U53C C66U A70C | 0.504
C11U U26G G56A | ≤ 0.5
C11U U26G U28C C49A G58C C62U | 0.527
C11U U26G U28C G56A | ≤ 0.5
C11U U28A C29U | 0.93
C11U U28A U54C | ≤ 0.5
C11U U28C | 0.918

Variant | yeast fitness
C11U U28C A40C G50C | ≤ 0.5
C11U U28C A40C G50C A70C | ≤ 0.5
C11U U28C C29G | 0.541
C11U U28C C29G G39C | ≤ 0.5
C11U U28C C30G C49G | ≤ 0.5
C11U U28C U32G A70U | ≤ 0.5
C11U U28G C29A | ≤ 0.5
C11U U32A | 0.772
C11U U32A A42C | 0.545
C11U U32A C34A A43C C61U G68A | ≤ 0.5
C11U U32A G50A G51A G56C C61G | ≤ 0.5
C11U U32C | 0.933
C11U U32C A40U | 0.785
C11U U32G U59C | ≤ 0.5
C11U U35A G38A | 0.51
C11U U35A G38A C55A C61G | ≤ 0.5
C11U U35A G38A C61A | ≤ 0.5
C11U U35A G38A G52A G56C | ≤ 0.5
C11U U35A G48C C61U | ≤ 0.5
C11U U35C | 0.7
C11U U35C A36U C46U | 0.75
C11U U35C C46G G52C G68C | ≤ 0.5
C11U U35C G41A G58A | ≤ 0.5
C11U U35G U47A G48A A65U | ≤ 0.5

Variant | yeast fitness
C11U U47C | 1.04
C11U U47C G48A G56A | ≤ 0.5
C11U U47C G51C A70G | 0.669
C11U U47C G67A | 0.783
C11U U47G | 0.688
C11U U53A | 0.751
C11U U53G | 0.608
C11U U54A | 0.733
C11U U54A C62U | ≤ 0.5
C11U U54C | 0.844
C11U U59A C66G | ≤ 0.5
C11U U59A G67A | 0.542
C11U U59A U64G | ≤ 0.5
C11U U59C | 0.937
C11U U59G | 0.786
C11U U64C A65G | 0.667
G12A | 0.999
G12A A14C | 0.796
G12A A14C C27G C46G A65G | ≤ 0.5
G12A A14C C31U C49G C60A | ≤ 0.5
G12A A14C C34G C55U | ≤ 0.5
G12A A14C C34U A37G | ≤ 0.5
G12A A14C G50C | 0.535
G12A A14G A20G G63A | ≤ 0.5

Variant | yeast fitness
G12A A14G A36U C46A | ≤ 0.5
G12A A14G A37U | 0.551
G12A A14G C24G A40U C46A G52C | ≤ 0.5
G12A A14G C27G C34G A37U U64A | ≤ 0.5
G12A A14G C30G C46A | 0.882
G12A A14G C30G C46A G67U | ≤ 0.5
G12A A14U A57G C61U | ≤ 0.5
G12A A14U C66A | ≤ 0.5
G12A A14U U54A A57U | ≤ 0.5
G12A A15C A45U | 0.87
G12A A15C C27G C49G | ≤ 0.5
G12A A15C C31U C62U C66G A70G | ≤ 0.5
G12A A15C C46G | 0.567
G12A A15C C62U C66G A70G | 0.562
G12A A15C G39C C46U | ≤ 0.5
G12A A15G | 0.843
G12A A15G A65C A69C | ≤ 0.5
G12A A15G A65C A70G | ≤ 0.5
G12A A15G A65G | 0.541
G12A A15G C22A | 0.705
G12A A15G C22U C31A U35G C61U A65C | ≤ 0.5
G12A A15G C31A | ≤ 0.5
G12A A15G C49U A65C A70G | ≤ 0.5
G12A A15G G44C U59A | ≤ 0.5

Variant | yeast fitness
G12A A15G G48A | 0.763
G12A A15G U54G | ≤ 0.5
G12A A15U | 0.782
G12A A15U A21C C49U | ≤ 0.5
G12A A15U C22A U26A G58A | 0.629
G12A A15U G51A A65U | ≤ 0.5
G12A A15U G63A | 0.601
G12A A20C A69U | 0.811
G12A A20C C61G C66A | ≤ 0.5
G12A A20C C62G | ≤ 0.5
G12A A20C U54C C62U A70G | ≤ 0.5
G12A A20G A45U C49G G52C | ≤ 0.5
G12A A20G C22U | ≤ 0.5
G12A A20G U26C C29U C31G C33U A42U | ≤ 0.5
G12A A20G U26C C31G C33U A42U | ≤ 0.5
G12A A20U | 0.831
G12A A20U A21U C34G G63C | ≤ 0.5
G12A A20U A42C G68A | 0.519
G12A A20U C27A U32C C55U G68A | ≤ 0.5
G12A A20U C31A G52A C66U | ≤ 0.5
G12A A20U C34A C55G C66A | ≤ 0.5
G12A A20U C49U U53G A65G | ≤ 0.5
G12A A20U G25C U53A | 0.599
